Test results reported in ChEMBL document CHEMBL4325897, “Discovery, synthesis of novel fusidic acid derivatives possessed amino-terminal groups at the 3-hydroxyl position with anticancer activity” (Eur J Med Chem, 2019).
Calls of active or inactive are those of the source. The rule behind the calls is not given here.

Legend:
HeLa [1] = test: Inhibition of protein synthesis in human HeLa cells assessed as decrease in puromycin-incorporated neo-synthesized proteins at 5 uM preincubated for 2 hrs followed by puromycin addition and measured after 10 mins by chemiluminescence assay; format: functional, cell-based
In short: (§1)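 HeLa cells at 70-80% confluence treated with compound for 2 h (range 1-10 μM), then pulsed with 10 μg/mL puromycin for 10 min. After ice-cold PBS washes, lysates run on SDS-PAGE and immunoblotted with anti-puromycin antibody (1:100, overnight, 4 °C) and HRP anti-mouse IgG. Read by enhanced chemiluminescence.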

[2] = Cytotoxicity against human KBV cells assessed as cell viability at 1.5 uM after 72 hrs by MTT assay relative to control; format: functional; details: read-out: Activity
In short: (§2)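 Cells grown in DMEM with 10% heat-inactivated FCS and penicillin/streptomycin at 37 °C, 5% CO2, and used in log phase. Seeded in 96-well plates and exposed to compounds at 5 μM and 1.5 μM for 72 h. MTT added, formazan dissolved in DMSO, OD read at 570 nm, and survival rate calculated. Average of at least three independent experiments.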

[3] = Cytotoxicity against human KBV cells assessed as reduction in cell viability after 72 hrs by MTT assay; format: functional, cell-based
Staphylococcus aureus = test: Antibacterial activity against Staphylococcus aureus; format: functional
MKN-45 [4] = test: Cytotoxicity against human MKN45 cells assessed as cell viability at 1.5 uM after 72 hrs by MTT assay relative to control; format: functional; details: MKN-45, 72 h, read-out: Activity; in short: as §2
MKN-45 [5] = test: Cytotoxicity against human MKN45 cells assessed as reduction in cell viability after 72 hrs by MTT assay; format: functional, cell-based; details: MKN-45, 72 h
U-87 MG [6] = test: Cytotoxicity against human U87 cells assessed as cell viability at 1.5 uM after 72 hrs by MTT assay relative to control; format: functional, U-87MG ATCC; details: read-out: Activity; in short: as §2
HeLa [7] = test: Cytotoxicity against human HeLa cells assessed as cell viability at 1.5 uM after 72 hrs by MTT assay relative to control; format: functional; details: read-out: Activity; in short: as §2
HeLa [8] = test: Cytotoxicity against human HeLa cells assessed as cell viability at 5 uM after 72 hrs by MTT assay relative to control; format: functional; details: read-out: Activity; in short: as §2
HeLa [9] = test: Induction of apoptosis in human HeLa cells assessed as increase in ratio of sub-G0 to G1 phase at 5 uM after 48 to 72 hrs by propidium iodide staining based FACS analysis; format: functional, cell-based
[10] = Cytotoxicity against human JHH7 cells assessed as reduction in cell viability after 72 hrs by MTT assay; format: functional, cell-based; details: JHH7, 72 h
U-87 MG [11] = test: Cytotoxicity against human U87 cells assessed as reduction in cell viability after 72 hrs by MTT assay; format: functional, cell-based, U-87MG ATCC
[12] = Cytotoxicity against HEK293 cells assessed as reduction in cell viability after 72 hrs by MTT assay; format: cell-based; details: human
U-87 MG [13] = test: Cytotoxicity against human U87 cells assessed as cell viability at 5 uM after 72 hrs by MTT assay relative to control; format: functional, U-87MG ATCC; details: read-out: Activity; in short: as §2
HeLa [14] = test: Cytotoxicity against human HeLa cells assessed as reduction in cell viability after 72 hrs by MTT assay; format: functional, cell-based
MKN-45 [15] = test: Cytotoxicity against human MKN45 cells assessed as cell viability at 5 uM after 72 hrs by MTT assay relative to control; format: functional; details: MKN-45, 72 h, read-out: Activity; in short: as §2
HeLa [16] = test: Induction of apoptosis in human HeLa cells assessed as increase in early apoptotic cells at 2 uM after 24 hrs by TUNEL staining based fluorescence microscopic analysis; format: functional, cell-based
In short: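 HeLa cells seeded at 2×10^4 cells/well on cover slips and grown 24 h, then treated at 2 μM for 24 h. Fixed, permeabilized, and incubated with TUNEL reaction mixture (labeling enzyme plus labeled dUTP) at 37 °C for 1 h. DAPI counterstain, and TUNEL-positive cells viewed by fluorescence microscopy.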

[17] = Cytotoxicity against human KBV cells assessed as cell viability at 5 uM after 72 hrs by MTT assay relative to control; format: functional; details: read-out: Activity; in short: as §2
HeLa [18] = test: Inhibition of protein synthesis in human HeLa cells assessed as decrease in puromycin-incorporated neo-synthesized proteins preincubated for 2 hrs followed by puromycin addition and measured after 10 mins by chemiluminescence assay; format: functional, cell-based; in short: as §1
[19] = Toxicity in BALB/c mouse xenografted with human HeLa cells assessed as body weight at 50 mg/kg, ig bid measured every 3 days (reference value: 21.2 +/- 1.5 g); format: organism-based; details: in vivo, po, 72 h
HeLa [20] = test: Antitumor activity against human HeLa cells xenografted in BALB/c mouse assessed as tumor growth inhibition at 50 mg/kg, ig bid measured every 3 days relative to control; format: functional; details: po, 72 h, read-out: TGI
HeLa [21] = test: Antitumor activity against human HeLa cells xenografted in BALB/c mouse assessed as tumor growth inhibition at 25 mg/kg, ig bid measured every 3 days relative to control; format: functional; details: po, 72 h, read-out: TGI
[22] = Toxicity in BALB/c mouse xenografted with human HeLa cells assessed as body weight at 25 mg/kg, ig bid measured every 3 days (reference value: 21.2 +/- 1.5 g); format: organism-based; details: in vivo, po, 72 h

SMILES	viability at 1.5 µM [2] [%]	IC50 [3] [µM]	viability at 1.5 µM (MKN-45 [4]) [%]	IC50 (MKN-45 [5]) [µM]	viability at 1.5 µM (U-87 MG [6]) [%]	viability at 1.5 µM (HeLa [7]) [%]	viability at 5 µM (HeLa [8]) [%]	Activity (HeLa [9])	IC50 [10] [µM]	IC50 (U-87 MG [11]) [µM]	viability at 5 µM (U-87 MG [13]) [%]	IC50 (HeLa [14]) [µM]	viability at 5 µM (MKN-45 [15]) [%]	Activity (HeLa [16])	viability at 5 µM [17] [%]	other results
CC(=O)O[C@H]1C[C@@]2(C)[C@@H](C[C@@H](O)[C@H]3[C@@]4(C)CC[C@@H](O)[C@@H](C)[C@@H]4CC[C@@]32C)/C1=C(\CCC=C(C)C)C(=O)O [FUSIDIC ACID]	71	> 100	80	> 100	92	70	73	inactive	> 100	> 100	87	> 100	83	inactive	67	inhibition (HeLa [1]): inactive; MIC (Staphylococcus aureus): ≤ 0.25 µg/mL; CC50 at 72 h [12]: > 32 µg/mL
CC(=O)O[C@H]1C[C@@]2(C)[C@@H](C[C@@H](O)[C@H]3[C@@]4(C)CC[C@@H](OC(=O)CCN)[C@@H](C)[C@@H]4CC[C@@]32C)/C1=C(\CCC=C(C)C)C(=O)OCc1ccccc1	14	1.26	23	1.28	10	32	13	Active	3.18	2.4	9	3.57	5	Active	12	inhibition (HeLa [18]): Dose-dependent effect; Activity [19]: 20.5 g; inhibition in vivo at 50 mg/kg (HeLa [20]): 45.5%; inhibition in vivo at 25 mg/kg (HeLa [21]): 35.4%; Activity [22]: 20.4 g
